{"data": "Measured values pooled from the literature", "target": "Dual specificity tyrosine-phosphorylation-regulated kinase 2 (DYRK2, Homo sapiens, UniProt Q92630)", "effect on": "enzyme activity", "mode": "inhibitor", "Residues used in one study (Q92630 1-601)": "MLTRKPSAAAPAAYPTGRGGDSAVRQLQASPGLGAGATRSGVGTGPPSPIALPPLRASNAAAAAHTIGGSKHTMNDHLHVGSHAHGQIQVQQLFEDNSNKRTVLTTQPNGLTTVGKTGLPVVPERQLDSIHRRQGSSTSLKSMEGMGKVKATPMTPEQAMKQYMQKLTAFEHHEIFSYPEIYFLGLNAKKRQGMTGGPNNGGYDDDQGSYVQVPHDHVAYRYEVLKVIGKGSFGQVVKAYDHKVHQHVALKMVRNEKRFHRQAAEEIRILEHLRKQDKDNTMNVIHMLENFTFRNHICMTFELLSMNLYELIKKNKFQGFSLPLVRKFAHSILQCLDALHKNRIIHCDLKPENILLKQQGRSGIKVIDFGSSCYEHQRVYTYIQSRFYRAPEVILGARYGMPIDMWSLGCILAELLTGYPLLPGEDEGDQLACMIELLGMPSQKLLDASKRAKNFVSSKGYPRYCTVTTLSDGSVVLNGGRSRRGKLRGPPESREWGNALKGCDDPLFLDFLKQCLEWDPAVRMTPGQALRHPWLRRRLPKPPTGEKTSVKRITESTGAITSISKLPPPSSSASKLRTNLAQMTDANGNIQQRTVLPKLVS"}
{"Structure (SMILES)": "O=C(O)c1ccc2c(c1)nc(Nc1ccccc1)c1ccncc12", "assay": "radiometric", "conditions": "1 µM", "remaining activity": "45%"}
{"Structure (SMILES)": "CCCOc1ccc(OC)c(F)c1C(=O)c1ccc(C(=O)N[C@@H]2CNC[C@H]2NC(=O)c2ccc3[nH]ncc3c2)cc1", "conditions": "10 µM", "remaining activity": "92%"}
{"Structure (SMILES)": "CC(C)(C)C(=O)c1sc(NC2CCCCC2)nc1N", "conditions": "10 µM", "remaining activity": "90%"}
{"Structure (SMILES)": "O=C(Nc1cnn(-c2csc(C(=O)NC3COC3)c2)c1)Nc1c(F)cccc1Cl", "conditions": "5 µM", "remaining activity": "93.6%"}
{"Structure (SMILES)": "COc1cc(Nc2cnc(C#N)c(O[C@H](C)CN(C)C)n2)ncc1-c1cnn(C)c1", "assay": "radiometric", "conditions": "10 µM", "remaining activity": "100%"}
{"Structure (SMILES)": "CC(C)(C)c1nc2c(s1)c1nc(N)ncc1c1ccc(NS(=O)(=O)c3c(F)cccc3F)c(F)c12", "assay": "radiometric", "conditions": "1 µM", "remaining activity": "94%"}
{"Structure (SMILES)": "O=C(O)c1ccc2c(c1)nc(NCCc1ccccc1)c1ccncc12", "assay": "radiometric", "conditions": "1 µM", "remaining activity": "9%"}
{"Structure (SMILES)": "Nc1nc(NC2CCCCC2)sc1C(=O)c1ccccc1", "conditions": "10 µM", "remaining activity": "39%"}
{"Structure (SMILES)": "Cn1c(=O)n(-c2ccc(C(C)(C)C#N)cc2)c2c3cc(-c4cnc5ccccc5c4)ccc3ncc21", "conditions": "10 µM", "remaining activity": "79%"}
{"Structure (SMILES)": "COc1cccc(CCNc2nc3cc(C(=O)O)ccc3c3cnccc23)c1", "assay": "radiometric", "conditions": "1 µM", "remaining activity": "19%"}
{"Structure (SMILES)": "O=C(Nc1cnn(-c2csc(C(=O)NC3COC3)c2)c1)Nc1ccccc1Cl", "conditions": "5 µM", "remaining activity": "88.2%"}
{"Structure (SMILES)": "O=C(O)c1ccc2c(c1)nc(Nc1ccc(Cl)cc1)c1ccncc12", "assay": "radiometric", "conditions": "1 µM", "remaining activity": "11%"}
{"Structure (SMILES)": "COc1cc(Cl)c(C(=O)N[C@@H](CN[C@H]2CC[C@@H](N)CC2)Cc2ccc(C#N)cc2)cc1-c1ccc(CN[C@H](C)c2ccc(C)cc2)o1", "conditions": "1 µM", "remaining activity": "98%"}
